Active and inactive are the calls of the source. The calls are words filed in the database; no cut-off is given here.
Columns and labels:
[1] = tested on: HeLa; test: Stabilization of microtubule in human HeLa cells assessed as increase in cellular density of interphase microtubules at 10 uM after 18 hrs by immunofluoroescence analysis; type: cell-based
Outline: (§1)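 HeLa cells in Basal Medium Eagle with 10% FBS and gentamicin, treated with vehicle or taccalonolide for 18 h. Interphase microtubules visualized by indirect immunofluorescence with a β-tubulin antibody and imaged by fluorescence microscopy. Microtubule density and bundling judged from representative images against vehicle-treated cells.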

[2] = tested on: HeLa; test: Antiproliferative activity against human HeLa cells after 48 hrs by SRB assay; type: functional, cell-based
[3] = tested on: HeLa; test: Antiproliferative activity against human HeLa cells; type: functional, cell-based
Outline: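 HeLa cells (ATCC) grown in Basal Medium Eagle with 10% FBS and 50 μg/mL gentamicin and exposed to compound for 48 h. Cells then TCA-fixed and stained with sulforhodamine B, with density read as absorbance at 560 nm. IC50 (50% inhibition of proliferation) taken ± SD from three independent experiments, each run in triplicate.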

[4] = tested on: HeLa; test: Stabilization of microtubule in human HeLa cells assessed as increase in cellular density of interphase microtubules at 50 uM after 18 hrs by immunofluoroescence analysis; type: cell-based; outline: as §1

| Structure (SMILES) | Activity [1] | IC50 [2] [µM] | IC50 [3] [µM] | Activity [4] |
| --- | --- | --- | --- | --- |
| CC(=O)O[C@H]1C[C@H]2[C@H]([C@@H]3[C@@H](O)[C@@H]4[C@H]([C@H](C)C=C5OC(=O)[C@@](C)(O)[C@@]54C)[C@]31C)[C@@H](O)C(=O)[C@H]1C[C@@H]3O[C@@H]3[C@H](O)[C@@]12C | Active | 1.5 |  |  |
| CC(=O)O[C@H]1[C@H]2[C@H]([C@@H]3[C@@H](O)[C@@H]4[C@H]([C@H](C)[C@@H]5O[C@@]56OC(=O)[C@@](C)(O)[C@]46C)[C@@]3(C)[C@H]1OC(C)=O)[C@@H](O)C(=O)[C@H]1C[C@@H]3O[C@@H]3[C@H](OC(C)=O)[C@]21C |  |  | 0.0042 |  |
| CC(=O)O[C@H]1[C@H]2[C@H]([C@@H]3[C@H]4OC(=O)[C@@](C)(O)[C@@]5(C)C(=O)C[C@@H](C)[C@@H]([C@@H]45)[C@@]3(C)[C@H]1OC(C)=O)[C@@H](O)C(=O)[C@H]1C[C@@H]3O[C@@H]3[C@H](OC(C)=O)[C@]21C |  | > 50 |  | inactive |
| CC(=O)O[C@H]1C[C@H]2[C@H]([C@@H]3[C@@H](O)[C@@H]4[C@H]([C@H](C)C=C5OC(=O)[C@@](C)(O)[C@@]54C)[C@]31C)[C@@H](O)C(=O)[C@@]1(O)C[C@@H]3O[C@@H]3[C@H](OC(C)=O)[C@]21C |  | 34.4 |  | Active |
| CC(=O)O[C@H]1C[C@H]2[C@H]([C@@H]3[C@@H](O)[C@@H]4[C@H]([C@H](C)C=C5OC(=O)[C@@](C)(O)[C@@]54C)[C@]31C)[C@@H](O)C(=O)[C@H]1C[C@@H]3O[C@@H]3[C@H](OC(C)=O)[C@@]12C [TACCALONOLIDE N] |  | 8.5 |  |  |
| CC(=O)O[C@@H]1[C@H]2[C@H]3[C@H]([C@H](OC(C)=O)[C@H](OC(C)=O)[C@]2(C)[C@H]2[C@H](C)[C@@H]4O[C@@]45OC(=O)[C@@](C)(O)[C@]5(C)[C@H]12)[C@]1(C)[C@H](C[C@@H]2O[C@@H]2[C@@H]1OC(C)=O)C(=O)[C@@H]3O |  |  | 0.023 |  |
| CC(=O)O[C@@H]1[C@H]2[C@H]3[C@H]([C@H](OC(C)=O)[C@H](OC(C)=O)[C@]2(C)[C@@H]2[C@@H]1[C@]1(C)C(=C[C@H]2C)OC(=O)[C@@]1(C)O)[C@]1(C)[C@H](C[C@@H]2O[C@@H]2[C@@H]1OC(C)=O)C(=O)[C@@H]3O [TACCALONOLIDE A] |  | 5.32 |  |  |
| CC(=O)O[C@H]1[C@H]2[C@@H](C(=O)[C@H](O)[C@H]3C[C@@H]4O[C@@H]4[C@H](OC(C)=O)[C@]23C)[C@@H]2[C@@H](O)[C@@H]3[C@H]([C@H](C)C=C4OC(=O)[C@@](C)(O)[C@@]43C)[C@@]2(C)[C@H]1OC(C)=O |  | 49.2 |  |  |
| CC(=O)O[C@H]1C[C@H]2[C@H]([C@@H]3[C@@H](O)[C@@H]4[C@H]([C@H](C)C=C5OC(=O)[C@@](C)(O)[C@@]54C)[C@]31C)[C@@H](O)C(=O)[C@@]1(O)C[C@@H]3O[C@@H]3[C@H](OC(=O)CC(C)C)[C@]21C |  | 2 |  | Active |
| CC(=O)O[C@H]1[C@H]2[C@H]([C@@H]3[C@@H](O)[C@@H]4[C@H]([C@H](C)C=C5OC(=O)[C@@](C)(O)[C@@]54C)[C@@]3(C)[C@H]1OC(C)=O)[C@@H](O)C(=O)[C@H]1C[C@@H]3O[C@@H]3[C@H](OC(C)=O)[C@]21C [TACCALONOLIDE B] |  | 3.12 |  |  |
| CC(=O)O[C@@H]1[C@H]2[C@@H]3[C@@H](O)C(=O)[C@H]4C[C@@H]5O[C@@H]5[C@H](OC(C)=O)[C@]4(C)[C@H]3C[C@H](OC(C)=O)[C@]2(C)[C@@H]2[C@@H]1[C@]1(C)C(=C[C@H]2C)OC(=O)[C@@]1(C)O [TACCALONOLIDE E] |  | 39.5 |  |  |
| CC(=O)O[C@H]1C[C@H]2[C@H]([C@@H]3[C@H]4OC(=O)[C@@](C)(O)[C@@]5(C)C(=O)C[C@@H](C)[C@@H]([C@@H]45)[C@]31C)[C@@H](O)C(=O)[C@H]1C[C@@H]3O[C@@H]3[C@H](OC(C)=O)[C@@]12C |  | > 50 |  | inactive |
